Assay results taken from ChEMBL document CHEMBL1154719, “Click chemistry: studies on the synthesis of novel fluorous tagged triazol-4-yl substituted quinazoline derivatives and their biological evaluation--theoretical and experimental validation” (2010).
≈ marks a conversion by molar mass, not a printed value.

Key:
Format in all cases: functional
[1] = test system: Diutina rugosa; test: Antifungal activity against Candida rugosa NCIM 3462 at 100 ug/ml after 48 hrs by agar cup diffusion method; settings: NCIM 3462, 48 h, read-out: DIZ
In short: (§1)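 Agar cup diffusion on autoclaved potato dextrose agar plates. Each plate was spread with 0.5 ml of a week-old culture, and test solutions at 30 and 100 per ml were added to cups. Plates were held at 28 °C for 48 h, and inhibition zone diameters were read in mm. Acetone served as the solvent control and amphotericin-B as the reference.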

[2] = test system: Saccharomyces cerevisiae; test: Antifungal activity against Saccharomyces cerevisiae MTCC 36 at 100 ug/ml after 48 hrs by agar cup diffusion method; settings: MTCC 36, 48 h, read-out: DIZ; in short: as §1
[3] = test system: Staphylococcus epidermidis; test: Antibacterial activity against Staphylococcus epidermidis MTCC 435 by broth dilution method
In short: (§2)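 MIC by broth dilution in nutrient broth. Test bacteria were kept on nutrient agar slants and subcultured in Petri dishes before testing.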

[4] = test system: Aspergillus niger; test: Antifungal activity against Aspergillus niger MTCC 1344 at 30 ug/ml after 48 hrs by agar cup diffusion method; settings: MTCC 1344, 48 h, read-out: DIZ; in short: as §1
[5] = test system: Candida albicans; test: Antifungal activity against Candida albicans MTCC 227 at 100 ug/ml after 48 hrs by agar cup diffusion method; settings: MTCC 227, 48 h, read-out: DIZ; in short: as §1
[6] = test system: Pseudomonas aeruginosa; test: Antibacterial activity against Pseudomonas aeruginosa MTCC 741 by broth dilution method; in short: as §2
[7] = test system: Aspergillus flavus; test: Antifungal activity against Aspergillus flavus MTCC 277 at 100 ug/ml after 48 hrs by agar cup diffusion method; settings: MTCC 277, 48 h, read-out: DIZ; in short: as §1
[8] = test system: Rhizopus arrhizus; test: Antifungal activity against Rhizopus oryzae MTCC 262 at 100 ug/ml after 48 hrs by agar cup diffusion method; settings: MTCC 262, 48 h, read-out: DIZ; in short: as §1
[9] = test system: Candida albicans; test: Antifungal activity against Candida albicans MTCC 227 at 30 ug/ml after 48 hrs by agar cup diffusion method; settings: MTCC 227, 48 h, read-out: DIZ; in short: as §1
[10] = test system: Escherichia coli; test: Antibacterial activity against Escherichia coli MTCC 443 by broth dilution method; in short: as §2
[11] = test system: Staphylococcus aureus; test: Antibacterial activity against Staphylococcus aureus MTCC 96 by broth dilution method; in short: as §2
[12] = test system: Bacillus subtilis; test: Antibacterial activity against Bacillus subtilis MTCC 441 by broth dilution method; in short: as §2
[13] = test system: Aspergillus niger; test: Antifungal activity against Aspergillus niger MTCC 1344 at 100 ug/ml after 48 hrs by agar cup diffusion method; settings: MTCC 1344, 48 h, read-out: DIZ; in short: as §1
[14] = test system: Aspergillus flavus; test: Antifungal activity against Aspergillus flavus MTCC 277 at 30 ug/ml after 48 hrs by agar cup diffusion method; settings: MTCC 277, 48 h, read-out: DIZ; in short: as §1
[15] = test system: Saccharomyces cerevisiae; test: Antifungal activity against Saccharomyces cerevisiae MTCC 36 at 30 ug/ml after 48 hrs by agar cup diffusion method; settings: MTCC 36, 48 h, read-out: DIZ; in short: as §1
[16] = test system: Diutina rugosa; test: Antifungal activity against Candida rugosa NCIM 3462 at 30 ug/ml after 48 hrs by agar cup diffusion method; settings: NCIM 3462, 48 h, read-out: DIZ; in short: as §1
[17] = test system: Rhizopus arrhizus; test: Antifungal activity against Rhizopus oryzae MTCC 262 at 30 ug/ml after 48 hrs by agar cup diffusion method; settings: MTCC 262, 48 h, read-out: DIZ; in short: as §1

Row | SMILES | zone of inhibition at 100 µg/mL [1] [mm] | zone of inhibition at 100 µg/mL [2] [mm] | MIC [3] [µg/mL] | zone of inhibition at 30 µg/mL [4] [mm] | zone of inhibition at 100 µg/mL [5] [mm] | MIC [6] [µg/mL] | zone of inhibition at 100 µg/mL [7] [mm] | zone of inhibition at 100 µg/mL [8] [mm] | zone of inhibition at 30 µg/mL [9] [mm] | MIC [10] [µg/mL] | MIC [11] [µg/mL] | MIC [12] [µg/mL] | zone of inhibition at 100 µg/mL [13] [mm] | zone of inhibition at 30 µg/mL [14] [mm] | zone of inhibition at 30 µg/mL [15] [mm] | zone of inhibition at 30 µg/mL [16] [mm] | zone of inhibition at 30 µg/mL [17] [mm]
1 | FC(F)(F)c1nc(OCc2cn(CCC(F)(F)C(F)(F)C(F)(F)C(F)(F)C(F)(F)C(F)(F)F)nn2)c2ccccc2n1 | 9 | 9 | 9.38 (≈ 14.6 µM) | 8 | 12 | 37.5 (≈ 58.5 µM) | 9 | 9 | 8 | 75 (≈ 117 µM) | 9.38 (≈ 14.6 µM) | 18.8 (≈ 29.2 µM) | 12 | – | – | – | –
2 | O=c1c2ccccc2nc(C(F)(F)F)n1Cc1cn(CCC(F)(F)C(F)(F)C(F)(F)C(F)(F)C(F)(F)C(F)(F)C(F)(F)C(F)(F)F)nn1 | – | 9 | 75 (≈ 101 µM) | 7 | 9 | 75 (≈ 101 µM) | 9 | – | 7 | 75 (≈ 101 µM) | 75 (≈ 101 µM) | 75 (≈ 101 µM) | 9 | – | – | – | –
3 | O=c1c2ccccc2nc(-c2c(F)cccc2F)n1Cc1cn(CCC(F)(F)C(F)(F)C(F)(F)C(F)(F)C(F)(F)C(F)(F)C(F)(F)C(F)(F)F)nn1 | 9 | 9 | 150 (≈ 191 µM) | 7 | 10 | 75 (≈ 95.5 µM) | 9 | 9 | 7 | 75 (≈ 95.5 µM) | 150 (≈ 191 µM) | 150 (≈ 191 µM) | 10 | – | – | – | –
4 | FC(F)(F)C(F)(F)C(F)(F)C(F)(F)C(F)(F)C(F)(F)CCn1cc(COc2nc(-c3ccccc3)nc3ccccc23)nn1 | – | 9 | 75 (≈ 115 µM) | 8 | 11 | 75 (≈ 115 µM) | 9 | – | 8 | 75 (≈ 115 µM) | 75 (≈ 115 µM) | 150 (≈ 231 µM) | 11 | – | – | – | –
5 | O=c1c2ccccc2nc(-c2ccccc2)n1Cc1cn(CCC(F)(F)C(F)(F)C(F)(F)C(F)(F)C(F)(F)C(F)(F)F)nn1 | 10 | 12 | 150 (≈ 231 µM) | 9 | 12 | 37.5 (≈ 57.7 µM) | 12 | 10 | 9 | 75 (≈ 115 µM) | 150 (≈ 231 µM) | 150 (≈ 231 µM) | 12 | 8 | 8 | – | –
6 | O=c1c2ccccc2nc(-c2ccccc2)n1Cc1cn(CCC(F)(F)C(F)(F)C(F)(F)C(F)(F)C(F)(F)C(F)(F)C(F)(F)C(F)(F)F)nn1 | 10 | 9 | 75 (≈ 100 µM) | – | 9 | 75 (≈ 100 µM) | 9 | 10 | – | 15 (≈ 20 µM) | 75 (≈ 100 µM) | 150 (≈ 200 µM) | 9 | – | – | – | –
7 | FC(F)(F)C(F)(F)C(F)(F)C(F)(F)C(F)(F)C(F)(F)C(F)(F)C(F)(F)CCn1cc(COc2nc(-c3ccccc3)nc3ccccc23)nn1 | 10 | 10 | 150 (≈ 200 µM) | 7 | 10 | 75 (≈ 100 µM) | 10 | 10 | 7 | 150 (≈ 200 µM) | 150 (≈ 200 µM) | 150 (≈ 200 µM) | 10 | 7 | 7 | – | –
8 | CC1(C)S[C@@H]2[C@H](NC(=O)Cc3ccccc3)C(=O)N2[C@H]1C(=O)O [PENICILLIN G] | – | – | 3.12 (≈ 9.35 µM) | – | – | 12.5 (≈ 37.4 µM) | – | – | – | 6.25 (≈ 18.7 µM) | 6.25 (≈ 18.7 µM) | 1.53 (≈ 4.56 µM) | – | – | – | – | –
9 | FC(F)(F)c1nc(OCc2cn(CCC(F)(F)C(F)(F)C(F)(F)C(F)(F)C(F)(F)C(F)(F)C(F)(F)C(F)(F)F)nn2)c2ccccc2n1 | – | – | 150 (≈ 202 µM) | – | 9 | 150 (≈ 202 µM) | – | – | – | 150 (≈ 202 µM) | 150 (≈ 202 µM) | 150 (≈ 202 µM) | 9 | – | – | – | –
10 | O=c1c2ccccc2nc(C(F)(F)F)n1Cc1cn(CCC(F)(F)C(F)(F)C(F)(F)C(F)(F)C(F)(F)C(F)(F)F)nn1 | 13 | 12 | 150 (≈ 234 µM) | – | 9 | 75 (≈ 117 µM) | 12 | 13 | – | 75 (≈ 117 µM) | 150 (≈ 234 µM) | 150 (≈ 234 µM) | 9 | 9 | 9 | 8 | 8
11 | CN[C@@H]1[C@H](O[C@H]2[C@H](O[C@H]3[C@H](O)[C@@H](O)[C@H](N=C(N)N)[C@@H](O)[C@@H]3N=C(N)N)O[C@@H](C)[C@]2(O)C=O)O[C@@H](CO)[C@H](O)[C@H]1O [STREPTOMYCIN] | – | – | 1.56 (≈ 2.69 µM) | – | – | 3.12 (≈ 5.37 µM) | – | – | – | 3.12 (≈ 5.37 µM) | 1.56 (≈ 2.68 µM) | 6.25 (≈ 10.7 µM) | – | – | – | – | –
12 | C#CCOc1nc(-c2ccccc2)nc2ccccc12 | – | – | 150 (≈ 576 µM) | 7 | 10 | 150 (≈ 576 µM) | – | – | 7 | 150 (≈ 576 µM) | 150 (≈ 576 µM) | 150 (≈ 576 µM) | 10 | – | – | – | –
13 | FC(F)(F)C(F)(F)C(F)(F)C(F)(F)C(F)(F)C(F)(F)C(F)(F)C(F)(F)CCn1nncc1COc1nc(-c2ccccc2)nc2ccccc12 | 12 | 9 | 9.38 (≈ 12.5 µM) | 8 | 12 | 37.5 (≈ 50 µM) | 9 | 12 | 8 | 75 (≈ 100 µM) | 9.38 (≈ 12.5 µM) | 37.5 (≈ 50 µM) | 12 | – | – | – | –
14 | O=c1c2ccccc2nc(-c2c(F)cccc2F)n1Cc1cn(CCC(F)(F)C(F)(F)C(F)(F)C(F)(F)C(F)(F)C(F)(F)F)nn1 | – | – | 150 (≈ 219 µM) | 7 | 10 | 150 (≈ 219 µM) | – | – | 7 | 150 (≈ 219 µM) | 150 (≈ 219 µM) | 150 (≈ 219 µM) | 10 | – | – | – | –
